ChEMBL document CHEMBL4382197, “Discovery of QCA570 as an Exceptionally Potent and Efficacious Proteolysis Targeting Chimera (PROTAC) Degrader of the Bromodomain and Extra-Terminal (BET) Proteins Capable of Inducing Complete and Durable Tumor Regression” (J Med Chem, 2018)
Active and inactive are the calls of the source. The rule behind the calls is not given here.

Experiments:
[1] = target: Protein cereblon/Bromodomain-containing protein 3/Cullin-4A (Homo sapiens) (UniProt Q15059+Q96SW2+Q13619); assay: Protac activity at cereblon/cullin 4A/BRD3 in human RS4:11 cells assessed as BRD3 degradation at 0.5 nM after 3 hrs in presence of neddylation inhibitor MLN4924 by Western blot analysis; type: cell-based
Chain of Protein cereblon/Bromodomain-containing protein 3/Cullin-4A (Homo sapiens) (Q13619 whole entry, looked up): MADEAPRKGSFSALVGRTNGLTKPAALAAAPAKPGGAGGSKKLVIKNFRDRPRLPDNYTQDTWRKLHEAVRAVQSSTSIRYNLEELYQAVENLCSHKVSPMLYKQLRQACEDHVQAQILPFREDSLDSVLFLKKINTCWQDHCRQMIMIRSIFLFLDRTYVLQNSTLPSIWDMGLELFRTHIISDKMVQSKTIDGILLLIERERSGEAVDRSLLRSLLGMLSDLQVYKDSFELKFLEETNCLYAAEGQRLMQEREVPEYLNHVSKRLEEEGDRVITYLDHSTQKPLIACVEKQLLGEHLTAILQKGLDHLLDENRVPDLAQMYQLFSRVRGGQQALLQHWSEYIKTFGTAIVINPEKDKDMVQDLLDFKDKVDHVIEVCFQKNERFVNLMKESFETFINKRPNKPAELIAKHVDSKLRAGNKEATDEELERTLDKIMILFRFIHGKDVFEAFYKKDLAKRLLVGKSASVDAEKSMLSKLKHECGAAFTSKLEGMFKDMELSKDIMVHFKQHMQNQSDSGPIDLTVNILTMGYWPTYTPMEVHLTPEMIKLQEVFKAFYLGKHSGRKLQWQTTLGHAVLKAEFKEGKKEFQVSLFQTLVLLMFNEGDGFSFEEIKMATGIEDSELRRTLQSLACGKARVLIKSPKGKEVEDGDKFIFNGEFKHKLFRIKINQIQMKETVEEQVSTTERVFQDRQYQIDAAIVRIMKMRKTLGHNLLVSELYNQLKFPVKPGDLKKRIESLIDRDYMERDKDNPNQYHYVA
Chain of Protein cereblon/Bromodomain-containing protein 3/Cullin-4A (Homo sapiens) (Q15059 whole entry, looked up): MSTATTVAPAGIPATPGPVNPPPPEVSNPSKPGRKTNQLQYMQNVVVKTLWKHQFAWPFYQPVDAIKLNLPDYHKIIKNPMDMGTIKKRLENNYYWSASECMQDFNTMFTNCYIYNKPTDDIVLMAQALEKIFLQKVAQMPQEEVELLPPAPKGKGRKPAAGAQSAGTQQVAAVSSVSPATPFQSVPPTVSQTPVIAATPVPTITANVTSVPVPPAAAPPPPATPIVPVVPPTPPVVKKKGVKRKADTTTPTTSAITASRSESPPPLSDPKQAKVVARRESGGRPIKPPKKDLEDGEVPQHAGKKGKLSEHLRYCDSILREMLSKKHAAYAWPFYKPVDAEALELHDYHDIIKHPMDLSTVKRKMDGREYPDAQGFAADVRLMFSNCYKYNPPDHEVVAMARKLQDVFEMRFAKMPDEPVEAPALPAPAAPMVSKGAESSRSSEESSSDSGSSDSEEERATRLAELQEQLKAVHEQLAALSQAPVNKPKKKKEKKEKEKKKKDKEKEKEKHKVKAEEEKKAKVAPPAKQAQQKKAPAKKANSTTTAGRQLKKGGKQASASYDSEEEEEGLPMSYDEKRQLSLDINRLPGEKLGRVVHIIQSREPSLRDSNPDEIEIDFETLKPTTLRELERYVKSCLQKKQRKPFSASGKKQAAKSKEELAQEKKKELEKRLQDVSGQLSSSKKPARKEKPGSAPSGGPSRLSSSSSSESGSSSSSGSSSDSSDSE
Chain of Protein cereblon/Bromodomain-containing protein 3/Cullin-4A (Homo sapiens) (Q96SW2 whole entry, looked up): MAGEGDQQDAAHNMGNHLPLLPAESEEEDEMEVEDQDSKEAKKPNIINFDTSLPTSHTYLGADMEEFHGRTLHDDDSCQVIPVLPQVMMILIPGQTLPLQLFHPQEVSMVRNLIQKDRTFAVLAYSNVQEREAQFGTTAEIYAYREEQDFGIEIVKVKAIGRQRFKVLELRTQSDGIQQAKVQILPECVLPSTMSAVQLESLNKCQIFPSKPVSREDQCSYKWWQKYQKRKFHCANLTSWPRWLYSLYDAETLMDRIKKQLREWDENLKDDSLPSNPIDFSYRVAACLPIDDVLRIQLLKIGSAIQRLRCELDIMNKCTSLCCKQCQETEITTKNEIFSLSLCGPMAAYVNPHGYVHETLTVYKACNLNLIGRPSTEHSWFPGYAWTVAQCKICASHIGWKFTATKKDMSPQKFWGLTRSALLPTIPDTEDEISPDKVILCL
Procedure, shortened: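 RS4;11 cells were pre-treated for 2 h with DMSO, lenalidomide (10 μM), MLN4924 (1 μM) or MG-132 (20 μM). The degrader was then added at 0.5 nM for 3 h. Lysates were immunoblotted for BRD2, BRD3 and BRD4, with GAPDH as loading control.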

MV4-11 = assay: Induction of apoptosis in human MV4-11 cells at 1 nM after 24 hrs by Annexin V/propidium iodine-double staining-based flow cytometry relative to control; type: functional
Procedure, shortened: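 Leukemia cells were treated for 24 h or 48 h at the indicated concentrations. They were then collected, washed in cold PBS and stained with Annexin V and propidium iodide. Apoptotic fraction was measured by flow cytometry.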

RS4-11 = assay: Antitumor activity against human RS4:11 cells xenografted in SCID mouse assessed as induction of apoptosis by measuring PARP cleavage at 1 to 5 mg/kg, iv administered as single dose and measured at 1 to 24 hrs post dose by Western blot analysis; type: functional, organism-based
Procedure, shortened: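 SCID mice bearing subcutaneous RS4;11 tumors were given a single intravenous dose of 1 or 5 mg/kg. Tumors were harvested at 1, 6 and 24 h, two mice per time point. Tissue was ground in liquid nitrogen and lysed in CST buffer with protease inhibitors. 20 µg lysate per lane was probed for BRD2, BRD3, BRD4, c-Myc and cleaved PARP, with GAPDH as loading control.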

[2] = Drug uptake in plasma of SCID mouse xenografted with human RS4:11 cells at 5 mg/kg, iv measured at 6 hrs by LC-MS/MS analysis; type: ADME, organism-based; conditions: in vivo, BLD = below limit of detection
Procedure, shortened: (§1)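 Female SCID mice with RS4;11 tumors received a single 5 mg/kg intravenous dose in 20% PCP/80% PBS. Plasma (heparin) and tissues were taken at 1, 3 and 6 h, one mouse per time point in duplicate. Plasma was precipitated with acetonitrile containing internal standard. Tissues were homogenized 5:1 in 20% acetonitrile. Quantified by LC-MS/MS against spiked plasma standards (2–2000 ng/mL); values in ng/ml or ng/g.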

[3] = Drug uptake in lungs of SCID mouse xenografted with human RS4:11 cells at 5 mg/kg, iv measured at 6 hrs by LC-MS/MS analysis; type: ADME, organism-based, Lung; conditions: in vivo, BLD = below limit of detection; procedure, shortened: as §1
[4] = target: Protein cereblon/Bromodomain-containing protein 2/Cullin-4A (Homo sapiens) (UniProt P25440+Q96SW2+Q13619); assay: Protac activity at cereblon/cullin 4A/BRD2 in human MV4-11 cells assessed as BRD2 degradation at 30 to 100 pM after 3 hrs by Western blot analysis; type: cell-based
Chain of Protein cereblon/Bromodomain-containing protein 2/Cullin-4A (Homo sapiens) (P25440 whole entry, looked up): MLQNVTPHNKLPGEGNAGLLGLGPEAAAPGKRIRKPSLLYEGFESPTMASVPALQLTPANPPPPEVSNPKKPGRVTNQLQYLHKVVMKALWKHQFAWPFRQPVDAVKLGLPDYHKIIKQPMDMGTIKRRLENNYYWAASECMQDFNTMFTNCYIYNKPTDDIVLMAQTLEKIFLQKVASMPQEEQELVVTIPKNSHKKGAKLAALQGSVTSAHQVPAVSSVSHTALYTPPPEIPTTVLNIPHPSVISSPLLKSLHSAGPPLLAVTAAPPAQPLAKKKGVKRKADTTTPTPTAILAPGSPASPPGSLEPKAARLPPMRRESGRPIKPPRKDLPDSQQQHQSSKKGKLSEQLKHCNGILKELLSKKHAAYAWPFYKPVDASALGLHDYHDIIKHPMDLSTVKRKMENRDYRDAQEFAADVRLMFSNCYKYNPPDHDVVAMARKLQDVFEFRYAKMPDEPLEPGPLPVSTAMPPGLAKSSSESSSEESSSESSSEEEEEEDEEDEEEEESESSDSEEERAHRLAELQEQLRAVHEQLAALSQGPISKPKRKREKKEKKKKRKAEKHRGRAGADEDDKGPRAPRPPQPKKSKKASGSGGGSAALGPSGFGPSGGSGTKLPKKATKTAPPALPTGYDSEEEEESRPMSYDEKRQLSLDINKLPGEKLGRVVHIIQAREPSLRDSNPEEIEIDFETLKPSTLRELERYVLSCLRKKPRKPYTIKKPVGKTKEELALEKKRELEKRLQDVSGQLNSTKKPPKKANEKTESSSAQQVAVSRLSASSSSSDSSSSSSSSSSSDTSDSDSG
Chain of Protein cereblon/Bromodomain-containing protein 2/Cullin-4A (Homo sapiens) (Q13619 whole entry, looked up): as the sequence (Q13619 whole entry, looked up) above
Chain of Protein cereblon/Bromodomain-containing protein 2/Cullin-4A (Homo sapiens) (Q96SW2 whole entry, looked up): as the sequence (Q96SW2 whole entry, looked up) above

[5] = target: Protein cereblon/Eukaryotic peptide chain release factor GTP-binding subunit ERF3A/Cullin-4A (Homo sapiens) (UniProt Q96SW2+Q13619+P15170); assay: Induction of Cereblon/Cullin 4A-mediated-GSPT1 degradation in human RS4:11 cells at 0.01 to 10 nM after 3 hrs by Western blot analysis; type: cell-based
Chain of Protein cereblon/Eukaryotic peptide chain release factor GTP-binding subunit ERF3A/Cullin-4A (Homo sapiens) (P15170 whole entry, looked up): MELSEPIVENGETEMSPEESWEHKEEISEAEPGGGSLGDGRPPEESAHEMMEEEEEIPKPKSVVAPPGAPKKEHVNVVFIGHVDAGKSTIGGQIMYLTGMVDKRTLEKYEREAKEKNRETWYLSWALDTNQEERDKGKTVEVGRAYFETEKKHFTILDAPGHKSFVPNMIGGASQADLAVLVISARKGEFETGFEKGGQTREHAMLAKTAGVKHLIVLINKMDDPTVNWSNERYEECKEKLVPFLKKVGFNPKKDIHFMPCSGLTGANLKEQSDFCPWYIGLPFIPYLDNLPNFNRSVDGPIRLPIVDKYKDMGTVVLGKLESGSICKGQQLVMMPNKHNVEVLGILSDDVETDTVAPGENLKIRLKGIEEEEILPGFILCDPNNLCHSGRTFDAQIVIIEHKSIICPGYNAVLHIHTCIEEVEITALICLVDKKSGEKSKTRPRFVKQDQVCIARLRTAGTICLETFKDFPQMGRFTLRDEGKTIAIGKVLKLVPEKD
Chain of Protein cereblon/Eukaryotic peptide chain release factor GTP-binding subunit ERF3A/Cullin-4A (Homo sapiens) (Q13619 whole entry, looked up): as the sequence (Q13619 whole entry, looked up) above
Chain of Protein cereblon/Eukaryotic peptide chain release factor GTP-binding subunit ERF3A/Cullin-4A (Homo sapiens) (Q96SW2 whole entry, looked up): as the sequence (Q96SW2 whole entry, looked up) above

For `Cc1nnc2n1Cc1sc(C#Cc3cnn(CCCC#Cc4cccc5c4CN(C4CCC(=O)NC4=O)C5=O)c3)c(Cc3ccccc3)c1OC2` (configuration not stated), the Activity [1] was “inactive”, the Activity (MV4-11) was over 60% and the Activity (RS4-11) was “Active”. For the same compound, the Cp [2] was “Bld”, the Drug uptake [3] was “Bld” and the Activity [4] was “Active”. For the same compound, the Activity [5] was “inactive”.
